# Active and inactive are the calls of the source. The calls are words filed in the database; no cut-off is given here.
# Tests used:
# HCT-116 = assay: Cytotoxicity against human HCT116 cells at 10 ug/mL by MTT assay; assay type: functional, cell-based
# Klebsiella pneumoniae = assay: Antibacterial activity against Klebsiella pneumoniae ATCC 10032 assessed as inhibition zone at 1 mg after 24 hrs by agar diffusion method; assay type: functional; conditions: ATCC 10032, 24 h, read-out: IZ
# Method in brief: (§1)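 Agar diffusion (cup method). Each compound, 1 mg dissolved in 1 mL DMF; 100 µL of this solution was placed in cups cut in seeded agar. Plates were incubated at 37 °C for 24 h and the inhibition zone was measured.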
# Jejunum [1] = assay: Parasympatholytic activity in isolated rabbit jejunum assessed as decrease in nicotine-induced intestinal contraction; assay type: functional, tissue-based; conditions: Oryctolagus cuniculus
# Method in brief: (§2)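 Isolated rabbit jejunum. Compounds in distilled H2O (1.0 mg/mL stock), used at 1/1000 and 1/100 dilutions. Normal contractions recorded first. Then 0.1 mL nicotine (1/1000 dilution) or 10 gamma acetylcholine (0.1 mL of 1/10 000 dilution) added after the compound. Change in intestinal contraction recorded.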
# Jejunum [2] = assay: Parasympatholytic activity in isolated rabbit jejunum assessed as decrease in 10gamma-acetylcholine induced intestinal contraction; assay type: functional, tissue-based; conditions: Oryctolagus cuniculus; method in brief: as §2
# Heart [3] = assay: Parasympatholytic activity in isolated perfused rabbit heart assessed as decrease in nicotine-induced effect; assay type: functional, tissue-based; conditions: Oryctolagus cuniculus
# Method in brief: (§3)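 Rabbit heart perfused by modified Langendorff method. Normal contractions recorded and receptors (nicotinic, muscarinic, histaminergic, adrenergic) checked. Compound added at 1/100 dilution of 1.0 mg/mL aqueous stock. Then 0.1 mL nicotine (1/1000 dilution of 1 mL/100 mL H2O) or 10 gamma acetylcholine (0.1 mL of 1/10 000 dilution of 1 g/100 mL H2O) given; change in contraction recorded.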
# Heart [4] = assay: Parasympatholytic activity in isolated perfused rabbit heart assessed as decrease in 10gamma-acetylcholine induced effect; assay type: functional, tissue-based; conditions: Oryctolagus cuniculus; method in brief: as §3
# Candida albicans = assay: Antifungal activity against Candida albicans ATCC 2091 assessed as inhibition zone at 1 mg after 24 hrs by agar diffusion method; assay type: functional; conditions: ATCC 2091, 24 h, read-out: IZ
# Method in brief: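 Agar diffusion (cup) assay; Candida albicans ATCC 2091. Compound 1 mg dissolved in 1 mL DMF, 100 µL placed per cup; incubated 37 °C for 24 h; inhibition zone measured in mm.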
# Staphylococcus aureus = assay: Antibacterial activity against Staphylococcus aureus ATCC 6538P assessed as inhibition zone at 1 mg after 24 hrs by agar diffusion method; assay type: functional; conditions: read-out: IZ; method in brief: as §1
# Pseudomonas aeruginosa = assay: Antibacterial activity against Pseudomonas aeruginosa ATCC 9027 assessed as inhibition zone at 1 mg after 24 hrs by agar diffusion method; assay type: functional; conditions: ATCC 9027, 24 h, read-out: IZ; method in brief: as §1
smiles,measurement,setting,value
C[N+]1=C2C=C(N)C(=O)c3[nH]cc(c32)CC1,Activity,HCT-116,Not toxic
COC1=C(Br)C[C@]2(OC=C1Br)ON=C(C(=O)NCCCOc1c(Br)cc(CCN)cc1Br)[C@@H]2O [PSAMMAPLYSIN A],zone of inhibition at 1000 µg/disc,Klebsiella pneumoniae,3 mm
same,Activity,HCT-116,Not toxic
NCCCOc1c(Br)cc(C(O)CN)cc1Br (stereo not drawn),Activity,HCT-116,Not toxic
NCCc1cc(Br)c(OCCCNC(=O)C(N)=O)c(Br)c1 [MOLOKA'IAKITAMIDE],Activity,Jejunum [1],Active
same,Activity,Jejunum [2],Active
same,Activity,Heart [3],Active
same,Activity,Heart [4],Active
same,zone of inhibition at 1000 µg/disc,Candida albicans,3 mm
same,Activity,HCT-116,Not toxic
N#CC(=O)NCCCOc1c(Br)cc(CCN)cc1Br,Activity,HCT-116,Not toxic
COc1c(Br)cc(O)c(O)c1C=O,zone of inhibition at 1000 µg/disc,Klebsiella pneumoniae,3 mm
same,Activity,HCT-116,Not toxic
NCCCOc1c(Br)cc(CCN)cc1Br,Activity,Jejunum [1],Active
same,Activity,Jejunum [2],Active
same,Activity,Heart [3],Active
same,Activity,Heart [4],Active
same,Activity,HCT-116,Not toxic
CCOC(=O)c1c(O)c(O)cc(Br)c1OC [CERATINOPHENOL A],zone of inhibition at 1000 µg/disc,Staphylococcus aureus,7 mm
same,zone of inhibition at 1000 µg/disc,Pseudomonas aeruginosa,4 mm
same,zone of inhibition at 1000 µg/disc,Klebsiella pneumoniae,3 mm
same,zone of inhibition at 1000 µg/disc,Candida albicans,2 mm
same,Activity,HCT-116,Not toxic

# From ChEMBL document CHEMBL1155811, “Bioactive brominated metabolites from the Red Sea sponge Pseudoceratina arabica” (2008)
